Data published in ChEMBL document CHEMBL3232989, “First identification of boronic species as novel potential inhibitors of the Staphylococcus aureus NorA efflux pump” (J Med Chem, 2014).

How the values were obtained:
[1] = biological target: T1, Quinolone resistance protein NorA (Staphylococcus aureus) (UniProt P0A0J7); test: Inhibition of NorA in fluoroquinolone-resistant Staphylococcus aureus 1199B assessed as potentiation of 4 ug/ml of ciprofloxacin MIC at 100 ug/ml after 24 hrs by microdilution method
T1 sequence (whole entry): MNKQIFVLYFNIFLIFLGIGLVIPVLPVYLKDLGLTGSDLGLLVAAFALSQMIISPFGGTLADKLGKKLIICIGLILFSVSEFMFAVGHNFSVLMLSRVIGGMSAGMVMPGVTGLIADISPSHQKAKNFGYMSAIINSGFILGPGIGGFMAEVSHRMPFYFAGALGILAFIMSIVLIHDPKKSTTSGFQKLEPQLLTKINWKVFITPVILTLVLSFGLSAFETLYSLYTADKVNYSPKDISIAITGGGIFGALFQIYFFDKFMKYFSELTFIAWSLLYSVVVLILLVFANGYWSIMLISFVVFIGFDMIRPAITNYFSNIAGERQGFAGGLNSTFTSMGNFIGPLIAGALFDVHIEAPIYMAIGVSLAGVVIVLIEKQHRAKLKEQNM
In short: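 Combination with ciprofloxacin 4 μg/mL (MIC/4) against SA-1199B in MH broth microdilution, 10^6 CFU/mL, 24 h at 37 °C, read at 620 nm and visually. Compounds are first screened at 100 μg/mL; actives are 2-fold serially diluted. MMC4 is the lowest inhibitor concentration giving antibacterial activity with subinhibitory ciprofloxacin. Duplicates.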

Staphylococcus aureus [2] = test: Toxicity in Staphylococcus aureus ATCC 25923 at 100 ug/ml after 24 hrs by microdilution method; type: organism-based
In short: (§1)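 Single-point screen at 100 μg/mL of compound alone in MH broth microdilution, 10^6 CFU/mL, 24 h at 37 °C. Growth is read at 620 nm and visually, giving percent growth inhibition. Compounds inhibiting more than 90% then go to MIC determination. Duplicates.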

Staphylococcus aureus [3] = test: Toxicity in fluoroquinolone-resistant Staphylococcus aureus 1199B expressing NorA at 100 ug/ml after 24 hrs by microdilution method; type: organism-based; in short: as §1
Staphylococcus aureus [4] = test: Toxicity in Staphylococcus aureus ATCC 25923 after 24 hrs by microdilution method; type: organism-based
In short: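 Mueller–Hinton broth microdilution; inoculum from frozen culture grown 18 h at 37 °C, 10^6 CFU/mL per well. Compounds (10 mg/mL DMSO stock) in 2-fold serial dilutions, highest 128 mg/L, first screened at 100 μg/mL. MIC = complete growth inhibition after 24 h at 37 °C, read at 620 nm and visually; duplicate; ampicillin control.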

| SMILES | Activity [1] [µg/mL] | growth inhibition (GI) (Staphylococcus aureus [2]) [%] | growth inhibition (GI) (Staphylococcus aureus [3]) [%] | MIC (Staphylococcus aureus [4]) |
| --- | --- | --- | --- | --- |
| OB(O)c1ccc(Oc2cccnc2)nc1 | > 128 | < 90 | < 90 | >= 64 ug ml-1 |
| CC(C)(O)C(C)(C)OB(OC(C)(C)C(C)(C)O)c1cccnc1F | > 128 | < 90 | < 90 | >= 64 ug ml-1 |
| N#Cc1c(B(O)O)ccnc1Cl | > 128 | < 90 | < 90 | >= 64 ug ml-1 |
| CCOc1ccc(B(OC(C)(C)C(C)(C)O)OC(C)(C)C(C)(C)O)cn1 | 128 | < 90 | < 90 | >= 64 ug ml-1 |
| OB(O)c1ccnc(F)c1 | > 128 | < 90 | < 90 | >= 64 ug ml-1 |
| CC1(C)OB(c2cnc(-c3ccccc3)n2C(=O)c2ccccc2)OC1(C)C | 32 | < 90 | < 90 | >= 64 ug ml-1 |
| CCOc1ncccc1B(O)O | > 128 | < 90 | < 90 | >= 64 ug ml-1 |
| CC(C)(O)C(C)(C)OB(OC(C)(C)C(C)(C)O)c1ccc(OCc2ccccc2)nc1 | 64 | < 90 | < 90 | >= 64 ug ml-1 |
| COc1cccc(B(O)O)c1OC | > 128 | < 90 | < 90 | >= 64 ug ml-1 |
| CC(C)[Si](Oc1ncc(B2OC(C)(C)C(C)(C)O2)o1)(C(C)C)C(C)C | > 128 | < 90 | < 90 | >= 64 ug ml-1 |
| COc1nccc(B(O)O)c1Cl | 32 | < 90 | < 90 | >= 64 ug ml-1 |
| OB(O)c1ccccc1 [PHENYLBORONIC ACID] | 32 | < 90 | < 90 | >= 64 ug ml-1 |
| O[B-](O)(O)c1cccnc1.[Na+] | 128 | < 90 | < 90 | >= 64 ug ml-1 |
| Cn1c(B2OC(C)(C)C(C)(C)O2)cnc1Cl | 128 | < 90 | < 90 | >= 64 ug ml-1 |
| Cc1cccc(C)c1B(O)O | > 128 | < 90 | < 90 | >= 64 ug ml-1 |
| Cc1cc(B(O)O)c(C)s1 | 16 | < 90 | < 90 | >= 64 ug ml-1 |
| Cc1cc(B(OC(C)(C)C(C)(C)O)OC(C)(C)C(C)(C)O)ccn1 | > 128 | < 90 | < 90 | >= 64 ug ml-1 |
| OB(O)c1cccnc1 | 32 | < 90 | < 90 | >= 64 ug ml-1 |

| SMILES | Activity [1] [µg/mL] | growth inhibition (GI) (Staphylococcus aureus [2]) [%] | growth inhibition (GI) (Staphylococcus aureus [3]) [%] | MIC (Staphylococcus aureus [4]) |
| --- | --- | --- | --- | --- |
| N#Cc1cnccc1B(O)O | > 128 | < 90 | < 90 | >= 64 ug ml-1 |
| CC(C)(O)C(C)(C)OB(OC(C)(C)C(C)(C)O)c1cc(Cl)ncc1Cl | 32 | < 90 | < 90 | >= 64 ug ml-1 |
| CC1(C)OB(c2cncs2)OC1(C)C | > 128 | < 90 | < 90 | >= 64 ug ml-1 |
| Cc1c[nH]nc1B(O)O | 64 | < 90 | < 90 | >= 64 ug ml-1 |
| OB(O)c1cccnc1Br | > 128 | < 90 | < 90 | >= 64 ug ml-1 |
| CCc1ccc(B(OC(C)(C)C(C)(C)O)OC(C)(C)C(C)(C)O)cc1 | 32 | < 90 | < 90 | >= 64 ug ml-1 |
| CC(C)(C)OC(=O)n1ncc2cc(B3OC(C)(C)C(C)(C)O3)ccc21 | > 128 | < 90 | < 90 | >= 64 ug ml-1 |
| CC(C)(O)C(C)(C)OB(OC(C)(C)C(C)(C)O)c1ccncc1 | > 128 | < 90 | < 90 | >= 64 ug ml-1 |
| OB(O)c1ccc2[nH]ncc2c1 | 32 | < 90 | < 90 | >= 64 ug ml-1 |
| COc1ncccc1B(O)O | 16 | < 90 | < 90 | >= 64 ug ml-1 |
| Cc1cc(B(O)O)cnc1Br | 32 | < 90 | < 90 | >= 64 ug ml-1 |
| CC(C)(O)C(C)(C)OB(OC(C)(C)C(C)(C)O)c1cncc(Br)c1 | > 128 | < 90 | < 90 | >= 64 ug ml-1 |
| CC(C)(O)C(C)(C)OB(OC(C)(C)C(C)(C)O)c1ccc(NCc2ccccc2)nc1 | 128 | < 90 | < 90 | >= 64 ug ml-1 |
| CC(C)(O)C(C)(C)OB(OC(C)(C)C(C)(C)O)c1ccnc(Cl)c1C#N | > 128 | < 90 | < 90 | >= 64 ug ml-1 |
| CC(C)(O)C(C)(C)OB(OC(C)(C)C(C)(C)O)c1ccncc1C#N | > 128 | < 90 | < 90 | >= 64 ug ml-1 |
| CC(C)(O)C(C)(C)OB(OC(C)(C)C(C)(C)O)c1ccncc1Cl | > 128 | < 90 | < 90 | >= 64 ug ml-1 |
| CC(C)(O)C(C)(C)OB(OC(C)(C)C(C)(C)O)c1cc(Br)cnc1Cl | 128 | < 90 | < 90 | >= 64 ug ml-1 |
| COC(=O)[C@H]1[C@H]2C[C@@H]3c4[nH]c5cc(OC)ccc5c4CCN3C[C@H]2C[C@@H](OC(=O)c2cc(OC)c(OC)c(OC)c2)[C@@H]1OC [RESERPINE] | 4 | – | – | >= 64 ug ml-1 |
